Experimental findings from ChEMBL document CHEMBL1154674, “Synthesis and evaluation of three 18F-labeled aminophenylbenzothiazoles as amyloid imaging agents” (J Med Chem, 2009) are described below.

Assay type in all cases: ADME, organism-based, Macaca mulatta
Series [1] can be described thus: Drug level in normal rhesus monkey parietal cortex assessed as standard uptake value at 96.3 MBq, iv after 42.5 mins by microPET. The following applies: in vivo.
The nature of series [2]: Drug level in normal rhesus monkey parietal cortex assessed as standard uptake value at 96.3 MBq, iv after 27.5 mins by microPET. The following applies: in vivo.
Series [3] is described as follows: Drug level in normal rhesus monkey thalamus assessed as standard uptake value at 96.3 MBq, iv after 135 mins by microPET. The following applies: in vivo, 2.25 h.
Series [4] can be described thus: Drug level in normal rhesus monkey thalamus assessed as standard uptake value at 96.3 MBq, iv after 155 mins by microPET. The following applies: in vivo.
A short description of series [5]: Drug level in normal rhesus monkey pons assessed as standard uptake value at 96.3 MBq, iv after 17.5 mins by microPET. The following applies: in vivo.
A short description of series [6]: Drug level in normal rhesus monkey cerebellum assessed as standard uptake value at 96.3 MBq, iv after 135 mins by microPET. The following applies: in vivo, 2.25 h. The procedure, abridged: (§1)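 One normal rhesus monkey, each tracer given iv via the vena saphena (81.2, 96.3 or 109.4 MBq), with 1 day between tracer injections. Dynamic brain μPET over 180 min used frames of 5 × 60 s, 5 × 120 s, 9 × 300 s and 12 × 600 s. Images were reconstructed by filtered back projection with a RAMP filter. Regional time-activity curves were expressed as SUV.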

A short description of series [7]: Drug level in normal rhesus monkey frontal cortex assessed as standard uptake value at 96.3 MBq, iv after 1.5 mins by microPET. The following applies: in vivo, 0.025 h.
Series [8] is described as follows: Drug level in normal rhesus monkey pons assessed as standard uptake value at 81.2 MBq, iv after 17.5 mins by microPET. The following applies: in vivo.
Series [9] can be described thus: Drug level in normal rhesus monkey parietal cortex assessed as standard uptake value at 81.2 MBq, iv after 6 mins by microPET. The following applies: in vivo, 0.1 h.
A short description of series [10]: Drug level in normal rhesus monkey parietal cortex assessed as standard uptake value at 81.2 MBq, iv after 27.5 mins by microPET. The following applies: in vivo.
The nature of series [11]: Drug level in normal rhesus monkey parietal cortex assessed as standard uptake value at 81.2 MBq, iv after 52.5 mins by microPET. The following applies: in vivo, 0.875 h.
The nature of series [12]: Drug level in normal rhesus monkey white matter assessed as standard uptake value at 81.2 MBq, iv after 8 mins by microPET. The following applies: in vivo.
Series [13] is described as follows: Drug level in normal rhesus monkey white matter assessed as standard uptake value at 81.2 MBq, iv after 57.5 mins by microPET. The following applies: in vivo.
Series [14] can be described thus: Drug level in normal rhesus monkey thalamus assessed as standard uptake value at 81.2 MBq, iv after 95 mins by microPET. The following applies: in vivo.
Series [15] in a line: Drug level in normal rhesus monkey thalamus assessed as standard uptake value at 81.2 MBq, iv after 115 mins by microPET. The following applies: in vivo.
A short description of series [16]: Drug level in normal rhesus monkey frontal cortex assessed as standard uptake value at 81.2 MBq, iv after 65 mins by microPET. The following applies: in vivo.
A short description of series [17]: Drug level in normal rhesus monkey cerebellum assessed as standard uptake value at 81.2 MBq, iv after 22.5 mins by microPET. The following applies: in vivo, 0.375 h. The procedure, abridged: as §1
The nature of series [18]: Drug level in normal rhesus monkey cerebellum assessed as standard uptake value at 81.2 MBq, iv after 37.5 mins by microPET. The following applies: in vivo, 0.625 h. The method, boiled down:
as §1

Series [19] is described as follows: Drug level in normal rhesus monkey frontal cortex assessed as standard uptake value at 81.2 MBq, iv after 6 mins by microPET. The following applies: in vivo, 0.1 h.
Series [20] can be described thus: Drug level in normal rhesus monkey frontal cortex assessed as standard uptake value at 81.2 MBq, iv after 22.5 mins by microPET. The following applies: in vivo, 0.375 h.
Series [21] can be described thus: Drug level in normal rhesus monkey frontal cortex assessed as standard uptake value at 81.2 MBq, iv after 32.5 mins by microPET. The following applies: in vivo.
Series [22] can be described thus: Drug level in normal rhesus monkey cerebellum assessed as standard uptake value at 152.9 MBq, iv after 3.5 mins by microPET. The following applies: in vivo. The method, boiled down:
(§2)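 One normal rhesus monkey received each tracer via the vena saphena, with 1 day between injections. Dynamic μPET ran 180 min for 18F tracers (5×60 s, 5×120 s, 9×300 s, 12×600 s) and 90 min for the 11C tracer (5×60 s, 5×120 s, 9×300 s, 3×600 s). Filtered back-projection reconstruction (RAMP filter) was used. Time-activity curves were drawn to give regional SUV.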

A short description of series [23]: Drug level in normal rhesus monkey cerebellum assessed as standard uptake value at 152.9 MBq, iv after 42.5 mins by microPET. The following applies: in vivo. The procedure, abridged:
as §2

Series [24] is described as follows: Drug level in normal rhesus monkey cerebellum assessed as standard uptake value at 152.9 MBq, iv after 75 mins by microPET. The following applies: in vivo, 1.25 h. The method, boiled down:
(§3)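 Single normal rhesus monkey; tracer given iv via the vena saphena, 1 day apart from the other tracer injections. Dynamic μPET ran 90 min (5×60 s, 5×120 s, 9×300 s, 3×600 s). Images were reconstructed by filtered back projection with a RAMP filter. Regional time-activity curves were expressed as SUV.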

The nature of series [25]: Drug level in normal rhesus monkey frontal cortex assessed as standard uptake value at 152.9 MBq, iv after 57.5 mins by microPET. The following applies: in vivo. The procedure, abridged: as §3
A short description of series [26]: Drug level in normal rhesus monkey white matter assessed as standard uptake value at 152.9 MBq, iv after 14 mins by microPET. The following applies: in vivo.
Series [27] is described as follows: Drug level in normal rhesus monkey thalamus assessed as standard uptake value at 152.9 MBq, iv after 65 mins by microPET. The following applies: in vivo.
The nature of series [28]: Drug level in normal rhesus monkey pons assessed as standard uptake value at 152.9 MBq, iv after 27.5 mins by microPET. The following applies: in vivo.
The nature of series [29]: Drug level in normal rhesus monkey pons assessed as standard uptake value at 152.9 MBq, iv after 57.5 mins by microPET. The following applies: in vivo.
A short description of series [30]: Drug level in normal rhesus monkey pons assessed as standard uptake value at 152.9 MBq, iv after 65 mins by microPET. The following applies: in vivo.
Series [31] can be described thus: Drug level in normal rhesus monkey parietal cortex assessed as standard uptake value at 152.9 MBq, iv after 4.5 mins by microPET. The following applies: in vivo, 0.075 h.
The nature of series [32]: Drug level in normal rhesus monkey pons assessed as standard uptake value at 109.4 MBq, iv after 3.5 mins by microPET. The following applies: in vivo.
A short description of series [33]: Drug level in normal rhesus monkey pons assessed as standard uptake value at 109.4 MBq, iv after 12.5 mins by microPET. The following applies: in vivo.
Series [34] can be described thus: Drug level in normal rhesus monkey parietal cortex assessed as standard uptake value at 109.4 MBq, iv after 0.625 mins by microPET. The following applies: in vivo, 38 s.
A short description of series [35]: Drug level in normal rhesus monkey cerebellum assessed as standard uptake value at 109.4 MBq, iv after 32.5 mins by microPET. The following applies: in vivo. The method, boiled down: as §2
Series [36] in a line: Drug level in normal rhesus monkey frontal cortex assessed as standard uptake value at 109.4 MBq, iv after 1.5 mins by microPET. The following applies: in vivo, 0.025 h. The procedure, abridged: as §1
Series [37] is described as follows: Drug level in normal rhesus monkey white matter assessed as standard uptake value at 109.4 MBq, iv after 27.5 mins by microPET. The following applies: in vivo.
Series [38] is described as follows: Drug level in normal rhesus monkey parietal cortex assessed as standard uptake value at 109.4 MBq, iv after 69 mins by microPET. The following applies: in vivo, 1.15 h.

SMILES strings stand for the structures.

Take `CN(C)c1ccc2nc(-c3ccc([18F])cc3)sc2c1`: the SUV is on record as 1.79 in series [1]; 1.99 in series [2]; 1.97 in [3]; 1.92 in [4]; 1.51 in series [5]; 0.94 in series [6]. In addition, the SUV in series [7] is given as 1.43.
For `CNc1ccc2nc(-c3ccc([18F])cc3)sc2c1`, the SUV worked out at 5.124 in series [8]; 4.972 in [9]; 4.303 in series [10]; 3.552 in series [11]; 3.412 in series [12]; 3.796 in series [13]. Also, the SUV stood at 5.301 in [14]; 5.209 in series [15]; 5.125 in series [16]; 2.518 in series [17]; 2.545 in series [18]; 5.127 in [19]. Further, the SUV in series [20] came to 5.717; in series [21] it was 5.574.
Regarding `[11CH3]Nc1ccc(-c2nc3ccc(O)cc3s2)cc1` [PITTSBURGH COMPOUND B], the SUV in [22] is listed as 2.17; in series [23], 0.936; in [24], 0.665; in series [25] it was 0.692; in series [26], 1.428; in series [27] it was 0.85. The SUV in series [28] is 1.583; in [29], 0.95; in series [30] it was 0.852; in series [31], 1.925.
Turning to `Nc1ccc2nc(-c3ccc([18F])cc3)sc2c1`, the SUV in [32] was 3.33; in series [33], 4.65; in series [34] it was 1.52; in series [35] it was 4.03; in series [36] it was 3.35; in series [37], 3.2. For the same compound, the SUV in series [38] is listed as 4.1.
